# Results from ChEMBL document CHEMBL1138494, “Human glucagon receptor antagonists with thiazole cores. A novel series with superior pharmacokinetic properties” (J Med Chem, 2009).
# Calls of active or inactive are those of the source. No cut-off for these calls is given here.
# Assays:
# [1] = Half life in fasted Sprague-Dawley rat plasma at 1.66 mg/kg, iv by HTLC-MS/MS analysis; type: ADME, organism-based; parameters: dose 1.66 mg/kg, route intravenous
# How it was run: (§1)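 Rats were dosed intravenously and perorally in separate arms, and plasma concentration-time profiles were obtained. Half-life was taken from the iv arm. Clearance, oral bioavailability, Cmax and Tmax were derived from the profiles.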
# [2] = target: T1, Gastric inhibitory polypeptide receptor (Homo sapiens, UniProt P48546); experiment: Binding affinity to human recombinant GIPR expressed in BHK cells by membrane filter assay; type: cell-based
# T1 sequence (P48546 whole entry): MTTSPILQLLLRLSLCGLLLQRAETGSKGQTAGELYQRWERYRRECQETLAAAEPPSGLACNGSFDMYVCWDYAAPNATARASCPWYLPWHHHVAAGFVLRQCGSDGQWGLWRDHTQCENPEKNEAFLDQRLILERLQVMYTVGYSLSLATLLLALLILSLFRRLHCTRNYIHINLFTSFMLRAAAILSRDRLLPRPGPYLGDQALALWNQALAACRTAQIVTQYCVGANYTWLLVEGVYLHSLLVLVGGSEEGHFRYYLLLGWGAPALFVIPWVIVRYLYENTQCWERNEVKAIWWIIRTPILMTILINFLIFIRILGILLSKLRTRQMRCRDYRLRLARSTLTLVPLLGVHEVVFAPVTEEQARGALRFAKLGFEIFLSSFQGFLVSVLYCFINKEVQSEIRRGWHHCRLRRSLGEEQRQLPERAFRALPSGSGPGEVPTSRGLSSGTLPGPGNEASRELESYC
# Glucagon receptor [3] = target: Glucagon receptor (Mus musculus, UniProt Q61606); experiment: Binding affinity to glucagon receptor in mouse liver membrane by membrane filter assay; type: cell membranes
# Homo sapiens [4] = organism: Homo sapiens; experiment: Selectivity ratio of IC50 for human recombinant glucagon receptor to IC50 for human recombinant GIPR
# How it was run: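 Competition binding of compounds to recombinant human glucagon and GIP receptors on BHK cell membranes, run in parallel as a scintillation proximity assay and, for selected compounds, as a membrane filtration assay.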
# Hepatocyte [5] = experiment: Inhibition of glucagon-stimulated glucose production in human primary hepatocytes preincubated for 10 mins before glucagon addition by NADH-linked hexokinase assay; type: functional, cell-based
# How it was run: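 Cultured primary human hepatocytes were preincubated with compound for 10 min, then glycogenolysis was induced with 5 nM glucagon for 60 min. Glucose in the medium was measured against basal glycogenolysis. Albumin was present in the assay medium. IC50 was calculated from four experiments, mean ± SEM.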
# Homo sapiens [6] = organism: Homo sapiens; experiment: Selectivity for human recombinant glucagon receptor over human GLP1R
# [7] = Oral bioavailability in fasted Sprague-Dawley rat at 3.34 mg/kg by HTLC-MS/MS analysis; type: ADME, organism-based; settings: in vivo
# How it was run: (§2)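 Separate intravenous and peroral dosing arms per compound, with plasma concentration followed against time. Oral bioavailability (F_po) is reported per compound together with the intravenous half-life and clearance. The dose used for each arm is listed per compound.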
# [8] = Tmax in fasted Sprague-Dawley rat at 1.66 mg/kg, iv and 3.34 mg/kg, po by HTLC-MS/MS analysis; type: ADME, organism-based; settings: in vivo
# How it was run: (§3)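 Plasma concentration–time profiles were recorded after separate intravenous and peroral dosing at the per-compound doses listed. T_max is reported in min alongside C_max (ng/mL), intravenous half-life and clearance ((mL/min)/kg).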
# [9] = Binding affinity to glucagon receptor in monkey liver membrane by membrane filter assay; type: cell membranes, Macaca mulatta
# [10] = Cmax in fasted Sprague-Dawley rat at 1.66 mg/kg, iv and 3.34 mg/kg, po by HTLC-MS/MS analysis; type: ADME, organism-based; settings: in vivo; how it was run: as §1
# Glucagon receptor [11] = target: T2, Glucagon receptor (Homo sapiens, UniProt P47871); experiment: Displacement of [125I]porcine glucagon from human recombinant glucagon receptor expressed in BHK cells by scintillation proximity assay; type: cell-based
# Glucagon receptor [12] = target: T2, Glucagon receptor; experiment: Binding affinity to human recombinant glucagon receptor expressed in BHK cells by membrane filter assay; type: cell-based
# [13] = target: T1, Gastric inhibitory polypeptide receptor; experiment: Displacement of [125I]porcine GIP from human recombinant GIPR receptor expressed in BHK cells by scintillation proximity assay; type: cell-based
# [14] = Clearance in fasted Sprague-Dawley rat at 1.66 mg/kg, iv and 3.34 mg/kg, po by HTLC-MS/MS analysis; type: ADME, organism-based; settings: in vivo; how it was run: as §1
# Glucagon receptor [15] = target: Glucagon receptor (Rattus norvegicus, UniProt P30082); experiment: Binding affinity to glucagon receptor in rat liver membrane by membrane filter assay; type: cell membranes
# Hepatocyte [16] = experiment: Inhibition of glucagon-stimulated glucose production in rat primary hepatocytes; type: functional, cell-based
# [17] = Oral bioavailability in fasted Sprague-Dawley rat at 3.7 mg/kg by HTLC-MS/MS analysis; type: ADME, organism-based; settings: in vivo; how it was run: as §2
# [18] = Half life in fasted Sprague-Dawley rat plasma at 1.9 mg/kg, iv by HTLC-MS/MS analysis; type: ADME, organism-based; parameters: dose 1.9 mg/kg, route intravenous; how it was run: as §1
# [19] = Cmax in fasted Sprague-Dawley rat at 1.9 mg/kg, iv and 3.7 mg/kg, po by HTLC-MS/MS analysis; type: ADME, organism-based; settings: in vivo; how it was run: as §1
# [20] = Tmax in fasted Sprague-Dawley rat at 1.9 mg/kg, iv and 3.7 mg/kg, po by HTLC-MS/MS analysis; type: ADME, organism-based; settings: in vivo; how it was run: as §3
# [21] = Clearance in fasted Sprague-Dawley rat at 1.9 mg/kg, iv and 3.7 mg/kg, po by HTLC-MS/MS analysis; type: ADME, organism-based; settings: in vivo; how it was run: as §1
# [22] = Clearance in fasted Sprague-Dawley rat at 1.6 mg/kg, iv and 3.15 mg/kg, po by HTLC-MS/MS analysis; type: ADME, organism-based; settings: in vivo; how it was run: as §1
# [23] = Cmax in fasted Sprague-Dawley rat at 1.6 mg/kg, iv and 3.15 mg/kg, po by HTLC-MS/MS analysis; type: ADME, organism-based; settings: in vivo; how it was run: as §1
# [24] = Half life in fasted Sprague-Dawley rat plasma at 1.6 mg/kg, iv by HTLC-MS/MS analysis; type: ADME, organism-based; parameters: dose 1.6 mg/kg, route intravenous; how it was run: as §1
# [25] = Tmax in fasted Sprague-Dawley rat at 1.6 mg/kg, iv and 3.15 mg/kg, po by HTLC-MS/MS analysis; type: ADME, organism-based; settings: in vivo; how it was run: as §3
# [26] = Oral bioavailability in fasted Sprague-Dawley rat at 3.15 mg/kg by HTLC-MS/MS analysis; type: ADME, organism-based; settings: in vivo; how it was run: as §2
# [27] = Half life in fasted Beagle dog at 0.25 mg/kg, iv; type: ADME, organism-based, Canis lupus familiaris; parameters: dose 0.25 mg/kg, route intravenous; settings: in vivo
# How it was run: (§4)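 Dogs were dosed at 0.25 mg/kg iv and 0.5 mg/kg po, and plasma concentration was followed over time. Half-life came from the iv arm; clearance, Cmax and Tmax were also derived.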
# [28] = Binding affinity to glucagon receptor in dog liver membrane by membrane filter assay; type: cell membranes, Canis lupus familiaris
# [29] = Oral bioavailability in fasted Beagle dog at 0.5 mg/kg; type: ADME, organism-based, Canis lupus familiaris; settings: in vivo; how it was run: as §2
# [30] = Binding affinity to glucagon receptor in pig liver membrane by membrane filter assay; type: cell membranes, Sus scrofa
# [31] = Binding affinity to glucagon receptor in rabbit liver membrane by membrane filter assay; type: cell membranes, Oryctolagus cuniculus
# [32] = Cmax in fasted Beagle dog at 0.25 mg/kg, iv and 0.5 mg/kg, po; type: ADME, organism-based, Canis lupus familiaris; settings: in vivo; how it was run: as §4
# [33] = Tmax in fasted Beagle dog at 0.25 mg/kg, iv and 0.5 mg/kg, po; type: ADME, organism-based, Canis lupus familiaris; settings: in vivo; how it was run: as §3
# [34] = Clearance in fasted Beagle dog at 0.25 mg/kg, iv and 0.5 mg/kg, po; type: ADME, organism-based, Canis lupus familiaris; settings: in vivo; how it was run: as §4
# T2 sequence (P47871 whole entry): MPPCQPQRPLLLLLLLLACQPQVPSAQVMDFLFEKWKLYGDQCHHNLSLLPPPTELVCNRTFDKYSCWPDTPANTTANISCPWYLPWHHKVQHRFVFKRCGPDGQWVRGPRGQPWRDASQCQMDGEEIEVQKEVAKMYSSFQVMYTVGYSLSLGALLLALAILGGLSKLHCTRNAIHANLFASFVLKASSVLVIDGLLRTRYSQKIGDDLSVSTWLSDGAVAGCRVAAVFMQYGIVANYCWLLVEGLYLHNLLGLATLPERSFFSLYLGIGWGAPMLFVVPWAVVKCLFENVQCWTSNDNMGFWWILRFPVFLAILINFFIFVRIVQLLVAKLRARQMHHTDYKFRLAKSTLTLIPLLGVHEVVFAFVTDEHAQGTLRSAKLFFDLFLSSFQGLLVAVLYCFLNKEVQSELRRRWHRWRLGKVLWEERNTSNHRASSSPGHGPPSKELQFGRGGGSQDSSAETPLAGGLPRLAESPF
# Glucagon receptor (Rattus norvegicus, UniProt P30082), sequence (P30082 whole entry): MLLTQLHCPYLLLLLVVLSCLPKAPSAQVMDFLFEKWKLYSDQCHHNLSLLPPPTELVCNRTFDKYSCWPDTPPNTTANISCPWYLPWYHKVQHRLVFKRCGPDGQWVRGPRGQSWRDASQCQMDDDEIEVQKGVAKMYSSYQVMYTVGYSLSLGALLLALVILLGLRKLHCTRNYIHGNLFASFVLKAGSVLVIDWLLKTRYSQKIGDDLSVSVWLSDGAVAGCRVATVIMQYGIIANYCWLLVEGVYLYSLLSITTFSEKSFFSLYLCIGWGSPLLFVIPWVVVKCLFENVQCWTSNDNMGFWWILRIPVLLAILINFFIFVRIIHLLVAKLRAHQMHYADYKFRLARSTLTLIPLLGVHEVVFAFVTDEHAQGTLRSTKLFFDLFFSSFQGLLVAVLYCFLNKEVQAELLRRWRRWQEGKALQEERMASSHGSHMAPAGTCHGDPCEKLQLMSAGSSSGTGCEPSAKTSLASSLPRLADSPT
# Glucagon receptor (Mus musculus, UniProt Q61606), sequence (Q61606 whole entry): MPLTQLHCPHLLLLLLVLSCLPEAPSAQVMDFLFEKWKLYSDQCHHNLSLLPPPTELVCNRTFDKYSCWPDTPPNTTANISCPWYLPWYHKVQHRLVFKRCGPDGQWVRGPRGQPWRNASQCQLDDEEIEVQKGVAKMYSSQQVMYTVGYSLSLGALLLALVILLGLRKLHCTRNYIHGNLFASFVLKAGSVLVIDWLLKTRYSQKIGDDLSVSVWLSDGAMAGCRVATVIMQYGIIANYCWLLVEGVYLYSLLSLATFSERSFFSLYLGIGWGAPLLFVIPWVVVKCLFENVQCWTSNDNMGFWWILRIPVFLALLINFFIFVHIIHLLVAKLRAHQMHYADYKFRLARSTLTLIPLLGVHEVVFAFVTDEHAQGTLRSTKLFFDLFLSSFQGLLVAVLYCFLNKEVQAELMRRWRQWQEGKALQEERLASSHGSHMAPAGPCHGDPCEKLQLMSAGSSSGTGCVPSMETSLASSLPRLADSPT
Compound,fold change (FC) (Homo sapiens [4]),fold change (FC) (Homo sapiens [6]),IC50 (Glucagon receptor [11]) [nM],IC50 [13] [nM],further results
O=C(O)CCNC(=O)c1ccc(CN(c2ccc3c(c2)CCC3)c2nc(-c3ccc(C(F)(F)F)cc3)cs2)cc1,5,> 50,86,1100,half-life [1]: 2.18 h; IC50 [2]: 510 nM; IC50 (Glucagon receptor [3]): 830 nM; IC50 (Hepatocyte [5]): < 20000 nM; bioavailability [7]: 89%; Tmax [8]: 1 h; IC50 [9]: 81 nM; Cmax [10]: 920 ng/mL; IC50 (Glucagon receptor [12]): 64 nM; clearance [14]: 13 mL/min/kg; IC50 (Glucagon receptor [15]): 5400 nM; inhibition (Hepatocyte [16]): inactive
O=C(NC[C@@H](O)C(=O)O)c1ccc(CN(c2ccc3c(c2)CCC3)c2nc(-c3ccc(OC(F)(F)F)cc3)cs2)cc1,5,> 50,225,> 1000,
CC(C)(C)c1ccc(-c2csc(N(Cc3ccc(C(=O)NCCC(=O)O)cc3)c3ccc(C(C)(C)C)cc3)n2)cc1,5,> 50,315,729,
O=C(O)CCNC(=O)c1ccc(CN(c2ccc(C3=CCCCC3)cc2)c2nc(-c3ccc(OC(F)(F)F)cc3)cs2)cc1,5,> 50,36,207,bioavailability [17]: 3%; half-life [18]: 0.717 h; Cmax [19]: 47 ng/mL; Tmax [20]: 1.5 h; clearance [21]: 34 mL/min/kg
O=C(O)CCNC(=O)c1ccc(CN(c2ccc(SC(F)(F)F)cc2)c2nc(-c3ccc(C(F)(F)F)cc3)cs2)cc1,5,> 50,34,777,
CC(C)(C)c1ccc(-c2csc(N(Cc3ccc(C(=O)NCCC(=O)O)cc3)c3ccc(C4=CCCCC4)cc3)n2)cc1,5,> 50,118,721,clearance [22]: 39 mL/min/kg; Cmax [23]: 13 ng/mL; half-life [24]: 0.5 h; Tmax [25]: 1.5 h; bioavailability [26]: 2%
O=C(O)CCNC(=O)c1ccc(CN(c2ccc(C3=CCCCC3)cc2)c2nc(-c3ccccc3)cs2)cc1,5,> 50,130,389,bioavailability [17]: 5%; half-life [18]: 0.617 h; Cmax [19]: 94 ng/mL; Tmax [20]: 1.5 h; clearance [21]: 35 mL/min/kg
O=C(NC[C@@H](O)C(=O)O)c1ccc(CN(c2ccc3c(c2)CCC3)c2nc(-c3ccc(C(F)(F)F)cc3)cs2)cc1,5,> 50,261,> 1000,
O=C(O)CCNC(=O)c1ccc(CN(c2ccc3c(c2)CCCC3)c2nc(-c3ccc(Cl)c(Cl)c3)cs2)cc1,5,> 50,79,830,IC50 [2]: 390 nM; clearance [22]: 5 mL/min/kg; half-life [27]: 2.07 h; IC50 [28]: 81 nM; IC50 (Glucagon receptor [3]): 452 nM; IC50 (Hepatocyte [5]): 4000 nM; bioavailability [29]: 92%; Cmax [23]: 1180 ng/mL; half-life [24]: 1.73 h; IC50 [9]: 55 nM; IC50 [30]: 3300 nM; IC50 [31]: 1900 nM; Tmax [25]: 1 h; Cmax [32]: 1190 ng/mL; Tmax [33]: 0.85 h; clearance [34]: 1.44 mL/min/kg; bioavailability [26]: 36%; IC50 (Glucagon receptor [12]): 54 nM; IC50 (Glucagon receptor [15]): 1600 nM; inhibition (Hepatocyte [16]): inactive
COc1ccccc1-c1csc(N(Cc2ccc(C(=O)NCCC(=O)O)cc2)c2ccc(SC(F)(F)F)cc2)n1,5,> 50,420,> 1000,
Cc1cc(N(Cc2ccc(C(=O)NCCC(=O)O)cc2)c2nc(-c3ccc(C(F)(F)F)cc3)cs2)ccc1C(C)C,5,> 50,119,633,IC50 [2]: 293 nM; IC50 (Glucagon receptor [12]): 93 nM
O=C(O)CCNC(=O)c1ccc(CN(c2nc(-c3ccc(Cl)c(Cl)c3)cs2)C2CCCc3ccccc32)cc1 (stereo not given),5,> 50,531,1110,
O=C(O)CCNC(=O)c1ccc(CN(c2ccc3c(c2)CCC3)c2nc(-c3ccc(Cl)c(Cl)c3)cs2)cc1,5,> 50,99,638,
O=C(O)CCNC(=O)c1ccc(N(Cc2ccc3c(c2)Cc2ccccc2-3)c2nc(-c3ccc(Cl)cc3)cs2)cc1,5,> 50,93,555,IC50 [2]: 320 nM; IC50 (Glucagon receptor [12]): 34 nM
O=C(O)CCNC(=O)c1ccc(CN(c2ccc(C3=CCCCC3)cc2)c2nc(-c3ccc(Cl)cc3)c(-c3ccccc3)s2)cc1,5,> 50,86,1000,
Cc1cc(N(Cc2ccc(C(=O)NCCC(=O)O)cc2)c2nc(-c3cc(C(F)(F)F)cc(C(F)(F)F)c3)cs2)ccc1C(C)C,5,> 50,131,584,
